# Legend:
# [1] = tested on: 5′-FAM-DNA20 (20-mer single-stranded DNA); assay: Fluorescence anisotropy; format: binding
# How it was run: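 Binding was measured by fluorescence anisotropy. CCHC-containing constructs were reconstituted with 3 equiv zinc unless noted. Kd was fitted with a quadratic binding equation corrected for the bound/free intensity ratio.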
# [2] = tested on: 59-nt TAR RNA / TAR DNA hairpins; assay: Gel-shift TAR RNA/DNA annealing assay; format: biochemical, HIV-1; settings: for kobs: average of three trials ± SD, SD; for Fold decrease of kobs relative to WT NC: normalized for protein concentration
# [3] = tested on: 59-nt TAR RNA and TAR DNA; assay: Sedimentation assay of nucleic acid aggregation; format: biochemical, HIV-1; settings: 0.2 mM MgCl2
# How it was run: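 Refolded 32P-TAR RNA (15 nM) and TAR DNA (45 nM) were incubated with varying protein in 20 mM HEPES pH 7.5 and 20 mM NaCl (final MgCl2 0.2 mM) for 30 min at 37 °C. Fragments were run at 10–50 μM, with or without zinc. Samples were centrifuged at 10000 rpm for 10 min, and supernatant radioactivity was counted by scintillation.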
# [4] = 0.88 μM peptide, 45 nM TAR DNA, 2 mM MgCl2
# [5] = 4 μM protein, 90 nM TAR DNA and 2 mM MgCl2
substance,measurement,setting,value
"NC(1-14): HIV-1 NC fragment, residues 1-14, basic N-terminal domain",Binding to 5′-FAM-DNA20 (in words),"[1]; FA, no zinc acetate",no binding could be detected
same,Final % Annealing,"[2]; 20 μM peptide, 15 nM TAR RNA, 45 nM TAR DNA, 0.2 mM MgCl2, 37 °C, 30 min",3%
same,Final % Annealing,"[2]; 50 μM peptide, 15 nM TAR RNA, 45 nM TAR DNA, 0.2 mM MgCl2, 37 °C, 30 min",did not change appreciably
"NC(1-35): HIV-1 NC fragment, residues 1-35, purchased from Genscript",Fold higher affinity of zinc-bound form relative to zinc-less variant,[1]; 5′-FAM-DNA20,2- to 3 fold
same,Fold lower ss DNA binding affinity than WT NC,"[1]; 5′-FAM-DNA20, 50 mM NaCl",≤ 2 fold
same,Kd,"[1]; read-out: Apparent binding dissociation constant Kd to 5′-FAM-DNA20, FA, 20 nM DNA, 20 mM HEPES pH 7.5, 50 mM NaCl, 5 mM β-mercaptoethanol, 10 μM TCEP, 1 μM zinc acetate, 30 min, 25 °C, average of three trials ± SD, SD",0.086 ± 0.019 µM
same,Nucleic acid aggregation (in words),[3],essentially complete aggregation
same,RNA annealed at 30 sec,"[2]; 0.88 μM peptide, 45 nM TAR DNA, 0.2 mM MgCl2",~ 75%
same,Final % Annealing,[2]; [4],54%
same,kobs,[2]; [4],0.17 ± 0.07 min⁻¹
same,Fold decrease of kobs relative to WT NC,"[2]; 0.88 μM peptide, 2 mM MgCl2",1.3 fold
WT (zinc-less): full-length HIV-1 NC not reconstituted with zinc,Final % Annealing,[2]; [5],22%
same,kobs,[2]; [5],0.07 ± 0.02 min⁻¹
same,Fold decrease of kobs relative to WT NC,[2]; [5],2 fold

# Source: publication PMC3875364 (Biochemistry, 2013)
